Data on 167 variants can be found in the RNAGym collection of RNA variant scans (doi:10.1126/science.aae0568).

Variants at the floor of the assay were thinned out.

B1: tRNA (parent)
chain: GUUCCGUUGGCGUAAUGGUAACGCGUCUCCCUCCUAAGGAGAAGACUGCGGGUUCGAGUCCCGUACGGAACG

The variants in the data set derive from B1. Nature of the data set: yeast fitness relative to wild type (ratio to wild type); higher = fitter; tRNA-Arg(CCU), competitive growth, 37 C, YPD. The procedure, abridged:
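Variants of the tRNA-Arg(CCU) gene, chemically synthesised with a 3% per-site mutation rate at 69 sites, were placed at the native genomic locus in Saccharomyces cerevisiae. The pooled strains were competed in YPD at 37°C for 24 hours in six parallel replicates. Gene amplicons from the start population and from each end population were read by 100-nucleotide paired-end sequencing. Darwinian fitness relative to wild type came from changes in genotype frequencies; genotypes needed ≥ 100 starting reads, and estimates < 0.5 were set to 0.5.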
Consider G18A C33G U53A, for which the yeast fitness was at most 0.5.
To G39A G67A belongs 0.769.
Regarding A15G A36U U59A, the yeast fitness is at most 0.5.
For the variant C49U A65G C66G, the yeast fitness was at most 0.5.
For A20C C24U G68C, the yeast fitness is 0.542.
Take G10A C11A G67C: the yeast fitness was at most 0.5.
As to U2A C4A C5G A65G, the yeast fitness was at most 0.5.
For C5U G12C A42G C55A C62A, the yeast fitness is at most 0.5.
As to C24A U26C, the yeast fitness came out at 0.678.
To C5G A14U G18A A21U A42G C62U A65C belongs at most 0.5.
The same measure for U26A U59C C66U: 0.564.
As to C5A U26G, the yeast fitness amounted to 0.785.
For U13C G48C C49U, the yeast fitness was found to be 0.772.
To C4G U8G C24A C31G G50A belongs 0.594.
For the variant G12C U26A G48A G56C, the yeast fitness was at most 0.5.
Consider U2C C4U A21C U28C C31A U32C, for which the yeast fitness is at most 0.5.
For C4A A37U C55U, the yeast fitness worked out at 0.585.
The same measure for A42U C46U A57U: 0.538; for A21U C49U U54A: at most 0.5; for U8A C34U C55G: at most 0.5.
To C5U C22U C34A A42U G44C C61A belongs at most 0.5.
As for G6C G23A A70U, the yeast fitness is at most 0.5.
Take U3A C4G U8A C34U: the yeast fitness was at most 0.5.
To A36G A37G belongs 0.816.
As to C30U C62G, the yeast fitness worked out at 0.855.
The same measure for A14U G52A G68C: at most 0.5; for A43C G58A: 0.944; for C4A C11G U13G G25A C62U G63A: at most 0.5.
As for G9C C22A C34A A70G, the yeast fitness is at most 0.5.
The same measure for G48A U54G: 0.686.
The same measure for C22U A42C A57C: at most 0.5; for C5U A43G C49G A69C: at most 0.5; for C22U A40G A43U C46G C49G A70G: at most 0.5.
The same measure for A40U A45U: 0.941; for C30A C55G C66U: at most 0.5.
As to G12C A45C C61A, the yeast fitness was determined as 0.686.
To A15U G38C G39A A43C U59A C60U belongs at most 0.5; to A14G G67A, 0.821.
Consider U2A U16G C49G, for which the yeast fitness is 0.705.
On to U7A C11U A36U, for which the yeast fitness was at most 0.5.
With A20G C29G G63C, the yeast fitness is at most 0.5.
Consider A15C C27U G63A, for which the yeast fitness was at most 0.5.
With G9A A69U, the yeast fitness is 1.04.
To C4U U8A G48A C55U belongs at most 0.5.
For the variant U3G C66U, the yeast fitness was determined as 0.699.
The same measure for C29A C33U C61U A69U: at most 0.5; for C34U G38C: 0.605.
To A36C A37U A65C belongs 0.534; to C29A C46U C60U, at most 0.5.
To U3C C5G G51C belongs at most 0.5; to U8A U13A A20C A21U A42U, at most 0.5; to C49U A70C, 1.02.
As for U26A C31G A37G G63A, the yeast fitness is at most 0.5.
Turning to U19C A21G U26G G48C, the yeast fitness stood at 0.624.
The same measure for G48A G51C C61G: 1.02; for G9C U32G C33G G50A U53G: at most 0.5.
Take C34G A42U: the yeast fitness came out at 0.621.
The same measure for G48C G68C: 0.789; for U3A G58A: 1.01; for C22G A43G C55U U64G: at most 0.5.
In the case of G9U A70C, the yeast fitness is 1.13.
As for C61G C62U, the yeast fitness amounted to 0.613.
The same measure for A36C A45C G48A A65C: at most 0.5; for G10A A36U A37G: at most 0.5; for C4A C11A U13C A70U: at most 0.5.
To C4G C11A U32G A36G belongs at most 0.5; to C5U U13G A42U, 0.627; to C11G C29U C34U G68C, at most 0.5.
As to G6C G23C C24A G52A C55U, the yeast fitness was at most 0.5.
G9A C22G A36U: the yeast fitness amounted to 0.666.
As to C30U A45C A65U, the yeast fitness is at most 0.5.
Take A21U U54A G56C A70G: the yeast fitness was determined as 0.576.
The same measure for C11U C22A C29G C33U U35C A70C: at most 0.5; for A45G C55U G67A: 0.656.
The same measure for G18C C30U U32A C34G A45C U47G A57G: 0.688.
The same measure for G25C A43G C61U: 0.623; for A45C C46U: 1.02; for U19G C55G A69U: 0.54.
As to C5G G51C C55G A57U C66U, the yeast fitness is at most 0.5.
A37G G67A: the yeast fitness is 0.819.
Consider A43C U64G, for which the yeast fitness turned out to be 0.618.
Regarding C30U C46A G51A, the yeast fitness came to 0.608.
Turning to A15G A43U C60G, the yeast fitness was at most 0.5.
Regarding C5U C31U, the yeast fitness is 1.03.
Consider G17A C31U U35C A57G, for which the yeast fitness was 0.527.
As to C11U A15U A21C C24G C29U A42C U59G G67U, the yeast fitness was at most 0.5.
The same measure for G9C A14U G51A U64G: 0.608; for C46U C49A C55U: 0.678.
Take U32C G39C: the yeast fitness worked out at 0.765.
The same measure for C27A A36U A37U G48C C61U: at most 0.5; for A14C A65C: 0.635; for C4G C22A C27U G63C: 0.735.
The same measure for U8A C29A: at most 0.5; for A15U C29A C55A: at most 0.5.
Consider C5A U8C C11U C31A A37U G67C, for which the yeast fitness was at most 0.5.
The same measure for C5G A21C A45G A57G G68A: at most 0.5; for G17A C22U C27A C30G: at most 0.5; for G17A C29G A45G C61U: at most 0.5.
The same measure for C11U A20C C49G G67A: at most 0.5; for U16C G50C C66U: 0.584; for G9A A45G G50C A69C: at most 0.5.
To G9A C31U C60U A65G belongs at most 0.5.
As to G25C C29A G48C C60A, the yeast fitness was at most 0.5.
The same measure for A15C G23A A42C G48A G50C: at most 0.5; for A14U U35A G52A C61G C66A: at most 0.5.
To U54C C66U A69U belongs 0.62.
To C4A G18A belongs 0.78; to C4G C46U, 0.861; to U26C C30G A43U G50A, at most 0.5.
G10C C55G A69C: the yeast fitness was at most 0.5.
To G10A A20U C31G C62U belongs at most 0.5; to C30G G50U C66U, 0.573.
The same measure for C30G A57G G68U: at most 0.5; for U8G G25A A70C: 0.544; for G25C C30U C61G: 0.526.
For the variant C29A C31U A43U, the yeast fitness was found to be 0.506.
Regarding G25A C31G A45U C61U, the yeast fitness was determined as 0.727.
To C29G C55G A57G A69G belongs 0.606.
To C11G U26A belongs 0.583; to U26A A40U, 0.809.
Take C5A C11G G41C C49U: the yeast fitness was at most 0.5.
To C22G C34A A36U A42C C46G belongs at most 0.5; to C11G A15U C22U A42G, at most 0.5.
In the case of C5U G38C, the yeast fitness stood at 0.719.
Regarding C4A C33A C60A, the yeast fitness was at most 0.5.
The same measure for C11G C55G A57C: at most 0.5; for G17A A21G U28G C62G: at most 0.5.
As for U8G A14U G39A C55G, the yeast fitness is at most 0.5.
To U7A C24G C29G C30U A40C A65U belongs 0.59.
For U16C C30A C31U, the yeast fitness was determined as 0.834.
The same measure for A40C A57G C61U: 0.573.
As for C4G A15G G17C C34A, the yeast fitness amounted to 0.598.
A43G G51A A69C: the yeast fitness is at most 0.5.
In the case of U2A G17C A70U, the yeast fitness was 0.572.
Turning to U8A A14G, the yeast fitness is 0.632.
Take U13G U47G C66U: the yeast fitness was at most 0.5.
To U7G G41C G58C belongs at most 0.5.
To A21U C29G C49G belongs 0.519; to C46A G67C, 0.896.
The same measure for C27A A36G U53A A70G: at most 0.5; for G18C C31G G44C: 0.658.
Consider U32C G48A U53G, for which the yeast fitness was at most 0.5.
Consider C5U A20C C29A, for which the yeast fitness turned out to be 0.666.
For the variant C4A A42G C60G, the yeast fitness stood at 0.53.
To C11U A21C A42G C49U A69C A70G belongs at most 0.5; to A42G U64C, 0.904.
For the variant U2C A20G U47A U53A C62U C66U, the yeast fitness was at most 0.5.
The same measure for C4U U19A G44C U53G: at most 0.5.
To G6C U32C A36C belongs at most 0.5; to G18C G67A A69C, at most 0.5.
The same measure for C4G G9C G41A: at most 0.5.
As to C4U C27A C30U A37U C60G, the yeast fitness worked out at 0.639.
As to G9C U16G A20G, the yeast fitness turned out to be 0.803.
The same measure for C5G U8A G41C G63A: at most 0.5; for G17A C22G C27A G63A: 0.538.
The same measure for C5A C11U C34A A40U A42U C49A G50C A57C C66G: at most 0.5; for C24U C55G G67A: at most 0.5; for G17A U35G G48C C66U: 0.535.
To U13C A21G G39C G50A U59G C61A C62U belongs 0.502; to C31G A36C C61U, at most 0.5; to C11G G38C C55U C61G, at most 0.5.
As for C4A C5U G39C A42C, the yeast fitness was at most 0.5.
Turning to G9A A15U C33G G39A C62A, the yeast fitness is at most 0.5.
To C24G C31G belongs 0.773; to C11U A15C, 0.595.
The same measure for C22G C27G C31G C49A G52A: at most 0.5.
The same measure for A21G A36G A42U: 0.75.
